# From ChEMBL document CHEMBL1212703, “Identification of RIP1 kinase as a specific cellular target of necrostatins” (Nat Chem Biol, 2008)
# Residue numbers refer to the chain shown, from its start. The source made the active and inactive calls. No cut-off for these calls is given here. Peptide text beside a SMILES is read from it. * marks the point of attachment. Cbz = O=C(OCc1ccccc1)*; CH2F = FC*
# Key:
# [1] = tested on: T1, Receptor-interacting serine/threonine-protein kinase 1 (Homo sapiens), Q13546 [K45M]; experiment: Inhibition of human RIP1 K45M mutant autophosphorylation expressed in HEK293T cells; type: cell-based; conditions: HEK-293T
# T1 sequence (whole entry): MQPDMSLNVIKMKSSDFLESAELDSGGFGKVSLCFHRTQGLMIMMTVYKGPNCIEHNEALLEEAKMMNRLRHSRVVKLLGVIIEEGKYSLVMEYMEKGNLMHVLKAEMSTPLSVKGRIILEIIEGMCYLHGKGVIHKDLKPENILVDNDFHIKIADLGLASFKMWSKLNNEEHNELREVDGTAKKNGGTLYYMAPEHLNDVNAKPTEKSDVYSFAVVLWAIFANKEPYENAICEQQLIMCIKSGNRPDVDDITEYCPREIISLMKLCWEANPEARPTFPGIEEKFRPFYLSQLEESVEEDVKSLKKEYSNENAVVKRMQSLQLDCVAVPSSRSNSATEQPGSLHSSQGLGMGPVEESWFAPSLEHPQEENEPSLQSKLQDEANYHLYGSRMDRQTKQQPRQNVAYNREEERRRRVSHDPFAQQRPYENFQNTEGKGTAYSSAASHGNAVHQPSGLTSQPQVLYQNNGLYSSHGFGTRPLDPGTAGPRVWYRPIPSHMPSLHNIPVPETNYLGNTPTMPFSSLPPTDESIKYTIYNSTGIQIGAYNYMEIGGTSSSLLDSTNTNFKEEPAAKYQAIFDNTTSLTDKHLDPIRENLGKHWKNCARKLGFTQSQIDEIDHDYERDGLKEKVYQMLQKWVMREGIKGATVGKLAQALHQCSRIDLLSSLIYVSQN
# Jurkat [2] = experiment: Inhibition of cellular necroptosis in TNFalpha treated FADD deficient human Jurkat cells; type: functional, cell-based
# [3] = molecular target: Receptor-interacting serine/threonine-protein kinase 2 (Homo sapiens) (UniProt O43353); experiment: Inhibition of human RIP2 autophosphorylation expressed in HEK293T cells; type: cell-based; conditions: HEK-293T
# Receptor-interacting serine/threonine-protein kinase 2 (Homo sapiens), sequence (O43353 whole entry): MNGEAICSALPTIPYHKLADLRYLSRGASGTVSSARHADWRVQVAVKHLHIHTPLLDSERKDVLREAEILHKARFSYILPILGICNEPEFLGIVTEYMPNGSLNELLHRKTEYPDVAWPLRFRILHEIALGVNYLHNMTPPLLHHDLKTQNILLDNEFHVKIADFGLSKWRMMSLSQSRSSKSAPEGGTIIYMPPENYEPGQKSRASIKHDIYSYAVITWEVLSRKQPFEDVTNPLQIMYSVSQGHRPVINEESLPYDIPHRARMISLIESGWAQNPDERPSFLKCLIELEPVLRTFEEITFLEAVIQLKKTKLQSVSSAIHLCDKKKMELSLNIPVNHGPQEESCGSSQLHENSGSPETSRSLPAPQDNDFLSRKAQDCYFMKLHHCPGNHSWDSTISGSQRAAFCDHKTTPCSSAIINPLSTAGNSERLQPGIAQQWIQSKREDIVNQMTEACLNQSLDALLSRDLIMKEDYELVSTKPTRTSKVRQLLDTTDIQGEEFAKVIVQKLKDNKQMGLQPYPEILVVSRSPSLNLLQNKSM
# Outline: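 Myc-tagged RIP2 was transiently expressed in 293T cells, immunoprecipitated with anti-Myc antibody (clone 9E10), and used in an in vitro autophosphorylation kinase reaction with compound at the indicated concentrations, with DMSO as the vehicle.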
# Jurkat [4] = experiment: Inhibition of TNF-alpha-induced NF-kappaB activation expressed in FADD deficient human Jurkat cells at 30 uM by luciferase reporter gene assay; type: cell-based
# Outline: (§1)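 FADD-deficient Jurkat cells carrying a lentiviral NF-kB luciferase reporter, 2*10^4 cells/well, stimulated with 10 ng ml-1 human TNFα for 4 h with 30 µM compound. Luminescence read by Bright-Glo. Values given as fold luciferase increase over unstimulated cells; s.d. shown.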
# HEK-293T [5] = experiment: Inhibition of TNF-alpha-induced NF-kappaB activation expressed in HEK293T cells at 30 uM by luciferase reporter gene assay; type: cell-based
# Outline: (§2)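 293T cells, 1.2*10^6/well, cotransfected with pNFkB-Luc and pRSV-β-galactosidase control; 48 h later stimulated with 10 ng ml-1 human TNFα for 4 h with 30 µM compound. Luciferase (Bright-Glo) normalized to β-gal activity (ONPG, 30 °C, A420). Results expressed as fold over unstimulated cells; s.d. shown.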
# Jurkat [6] = experiment: Inhibition of cellular necroptosis in TNFalpha treated […] human Jurkat cells expressing RIP1 F162E mutant at 30 uM; type: functional, cell-based
# [7] = molecular target: Receptor-interacting serine/threonine-protein kinase 3 (Homo sapiens) (UniProt Q9Y572); experiment: Inhibition of human RIP3 autophosphorylation expressed in HEK293T cells; type: cell-based; conditions: HEK-293T
# Receptor-interacting serine/threonine-protein kinase 3 (Homo sapiens), sequence (Q9Y572 whole entry, looked up): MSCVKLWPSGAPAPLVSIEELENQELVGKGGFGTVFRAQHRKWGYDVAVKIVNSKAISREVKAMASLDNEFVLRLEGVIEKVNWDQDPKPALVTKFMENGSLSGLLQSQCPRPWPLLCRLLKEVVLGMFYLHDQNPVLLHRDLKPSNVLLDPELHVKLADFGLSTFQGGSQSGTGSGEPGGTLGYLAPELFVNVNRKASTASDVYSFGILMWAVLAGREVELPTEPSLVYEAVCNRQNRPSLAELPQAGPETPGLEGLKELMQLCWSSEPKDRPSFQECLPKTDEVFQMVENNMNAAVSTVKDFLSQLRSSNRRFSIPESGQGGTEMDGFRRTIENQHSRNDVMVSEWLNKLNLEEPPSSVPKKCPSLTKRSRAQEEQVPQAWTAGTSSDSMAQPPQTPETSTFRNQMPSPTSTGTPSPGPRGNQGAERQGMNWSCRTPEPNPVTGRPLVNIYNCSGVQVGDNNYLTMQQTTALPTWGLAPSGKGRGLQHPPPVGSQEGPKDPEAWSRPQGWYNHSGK
# [8] = molecular target: T2, Receptor-interacting serine/threonine-protein kinase 1 (Homo sapiens, UniProt Q13546); experiment: (§3) Inhibition of endogenous RIP1 autophosphorylation in human Jurkat cells; type: cell-based
# T2 sequence (Q13546 whole entry): T1 sequence (whole entry) with M45K
# Outline: (§4)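 RIP1 immunoprecipitated from Jurkat cells and autophosphorylated in vitro across a titration of compound. Autophosphorylation quantified by phosphorimager; EC50 derived by nonlinear regression curve fitting. An aliquot of each reaction was blotted for RIP1 to check protein input.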
# [9] = molecular target: T3, Heat shock protein HSP90 (Homo sapiens) (UniProt P07900+P08238); experiment: Inhibition of FITC-geldanamycin binding to HSP90 in human Jurkat cell lysates at 30 uM by fluorimetric assay; type: cell-free
# [10] = molecular target: T3, Heat shock protein HSP90 (Homo sapiens); experiment: Inhibition of to HSP90 in FADD deficient human Jurkat cells assessed as RIP protein degradation at 30 uM by Western blot; type: cell-based
# Outline: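 FADD-deficient Jurkat cells exposed to 30 µM compound for 16 hr; RIP1 levels then assessed by western blot against anti-RIP1, with tubulin as loading control.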
# [11] = tested on: T1, Receptor-interacting serine/threonine-protein kinase 1 (Homo sapiens), Q13546 [K45M]; experiment: Inhibition of human RIP1 K45M mutant autophosphorylation expressed in Sf9 cells
# [12] = tested on: T4, Receptor-interacting serine/threonine-protein kinase 1 (Homo sapiens), Q13546 [S161E]; conditions: HEK-293T, 100 uM
# T4 sequence (whole entry): T1 sequence (whole entry) with M45K, S161E
# Jurkat [13] = experiment: Inhibition of cellular necroptosis in TNFalpha treated […] human Jurkat cells expressing RIP1 S161E mutant at 30 uM; type: functional, cell-based
# Jurkat [14] = experiment: Inhibition of TNF-alpha-induced NF-kappaB activation expressed in FADD deficient human Jurkat cells by luciferase reporter gene assay; type: cell-based; outline: as §1
# [15] = tested on: T1, Receptor-interacting serine/threonine-protein kinase 1 (Homo sapiens), Q13546 [K45M]; experiment: Inhibition of human RIP1 K45M mutant autophosphorylation expressed in Sf9 cells at 10 to 30 uM
# HEK-293T [16] = experiment: Inhibition of TNF-alpha-induced NF-kappaB activation expressed in HEK293T cells by luciferase reporter gene assay; type: cell-based; outline: as §2
# [17] = tested on: T1, Receptor-interacting serine/threonine-protein kinase 1 (Homo sapiens), Q13546 [K45M]; experiment: Inhibition of human RIP1 K45M mutant autophosphorylation expressed in FADD deficient human Jurkat cells at 10 to 30 uM; type: cell-based
# [18] = molecular target: T5, Receptor-interacting serine/threonine-protein kinase 1 (Homo sapiens) (UniProt Q13546); experiment: as §3; type: cell-based; outline: as §4
# T5 sequence (whole entry): T1 sequence (whole entry) with M45K
# [19] = tested on: T4, Receptor-interacting serine/threonine-protein kinase 1 (Homo sapiens), Q13546 [S161E]; experiment: Inhibition of human RIP1 S161E mutant autophosphorylation expressed in HEK293T cells at 10 to 30 uM; type: cell-based; conditions: HEK-293T
# Jurkat [20] = experiment: Inhibition of cellular necroptosis in TNFalpha treated FADD and RIP1 deficient human Jurkat cells at 30 uM; type: functional, cell-based
structure (smiles),measurement,setting,value
CN1C(=O)C(Cc2c[nH]c3c(Cl)cccc23)NC1=S (stereo not drawn),inhibition,[1],Active
CN1C(=O)C(Cc2c[nH]c3ccccc23)N(C)C1=S (stereo not drawn),EC50,Jurkat [2],78 µM
same,inhibition,[1],inactive
N#CCSc1nc2sc3c(c2c(=O)n1-c1ccccc1)CCCC3,EC50,Jurkat [2],> 100 µM
same,inhibition,[1],inactive
CN1C(=O)C(Cc2cn(C)c3ccccc23)NC1=S (stereo not drawn),EC50,Jurkat [2],33 µM
same,inhibition,[1],inactive
O=[N+]([O-])c1ccc(-c2nc(-c3ccc(F)cc3)c(-c3ccncc3)[nH]2)cc1,inhibition,[3],Active
CN1C(=O)NC(Cc2c[nH]c3ccccc23)C1=O (stereo not drawn),inhibition,[1],Active
CN1CC(Cc2c[nH]c3c(Cl)cccc23)NC1=O (stereo not drawn),EC50,Jurkat [2],> 100 µM
CN1C(=O)C(Cc2c[nH]c3ccccc23)NC1=S (stereo not drawn) [NECROSTATIN],inhibition,Jurkat [4],inactive
same,inhibition,HEK-293T [5],inactive
same,inhibition,Jurkat [6],inactive
same,inhibition,[7],inactive
same,EC50,[8],0.182 µM
same,inhibition,[3],inactive
same,inhibition,[9],inactive
same,inhibition,[10],inactive
same,inhibition,[11],Active
same,inhibition,[12],inactive
same,inhibition,Jurkat [13],inactive
same,inhibition,[1],Dose-dependent effect
COC1=C2C[C@@H](C)C[C@H](OC)[C@H](O)[C@@H](C)/C=C(\C)[C@H](OC(N)=O)[C@@H](OC)/C=C\C=C(/C)C(=O)NC(=CC1=O)C2=O,inhibition,Jurkat [14],Active
same,inhibition,[15],inactive
same,inhibition,HEK-293T [16],Active
same,inhibition,[17],inactive
O=C1NC(=S)NC1Cc1c[nH]c2ccccc12 (stereo not drawn),inhibition,[18],inactive
same,inhibition,[11],inactive
same,EC50,Jurkat [2],> 100 µM
same,inhibition,[1],inactive
COc1ccc([C@H]2[C@H]3CCc4ccccc4C3=NN2C(C)=O)cc1,inhibition,Jurkat [4],inactive
same,inhibition,HEK-293T [5],inactive
same,inhibition,[19],Active
same,inhibition,[9],inactive
same,inhibition,[10],inactive
same,inhibition,[11],Active
same,EC50,Jurkat [2],0.29 µM
same,inhibition,Jurkat [13],Active
same,inhibition,[1],Active
same,inhibition,[17],Active
C[C@@H]1C[C@@H]([C@H](O)CC2CC(=O)NC(=O)C2)C(=O)[C@@H](C)C1,inhibition,Jurkat [20],inactive
COc1ccc([C@H]2[C@H]3CCc4c(OC)cccc4C3=NN2C(C)=O)cc1,EC50,Jurkat [2],> 100 µM
same,inhibition,[1],inactive
COC(=O)C[C@H](NC(=O)[C@H](C)NC(=O)[C@@H](NC(=O)OCc1ccccc1)C(C)C)C(=O)CF (Cbz-Val-Ala-Asp(OMe)-CH2F),inhibition,Jurkat [20],inactive
COc1ccc(-n2c(SCC#N)nc3sc4c(c3c2=O)CCCC4)cc1,inhibition,Jurkat [4],inactive
same,inhibition,HEK-293T [5],inactive
same,inhibition,[9],inactive
same,inhibition,[10],inactive
same,inhibition,[11],inactive
same,inhibition,[1],Active
same,inhibition,[17],Active
CN1C(=O)C(C)(Cc2c[nH]c3ccccc23)NC1=S (stereo not drawn),EC50,Jurkat [2],> 100 µM
same,inhibition,[1],inactive
